Laboratory results published in ChEMBL document CHEMBL1135804, “Beta-strand mimicking macrocyclic amino acids: templates for protease inhibitors with antiviral activity” (J Med Chem, 2002).

What was measured:
MT2 = test: Concentration required to produce 50% reduction in virion associated RT activity in HIV-1 infected MT2 cells; type: functional, cell-based; details: Homo sapiens
Procedure, shortened: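 MT2 cells (5 × 10⁴ per 0.25 mL RF10, RPMI-1640-based) given compound (diluted from 20 mM stock in 60% ethanol), then immediately HIV-1 strain #237288 at 200 TCID₅₀; 37 °C, 5% CO₂, 6–7 days; duplicates. Supernatant virus PEG-precipitated, virion-associated RT activity counted by scintillation; % inhibition versus virus-only controls; IC50 = 50% RT reduction.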

[1] = The Water-octanol distribution coefficient at pH6.5; type: physicochemical; details: pH 6.5, read-out: Log D6.5
Procedure, shortened: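 Value computed by a cited calculation method at pH 6.5, not measured experimentally.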

[2] = molecular target: Human immunodeficiency virus type 1 protease (Human immunodeficiency virus 1, UniProt Q72874); test: Inhibitory activity against HIV-1 protease

Row | Compound | IC50 (MT2) | logD [1] | Ki [2]
1 | CC(C)CN(C[C@@H](O)[C@H](Cc1ccccc1)NC(=O)O[C@H]1CCOC1)S(=O)(=O)c1ccc(N)cc1 | 30 nM | – | –
2 | CCCCC(=O)N[C@H]1CCCCOc2ccc(cc2)C[C@@H]([C@H](O)CN(CCC(C)C)S(=O)(=O)c2ccc(NC(C)=O)cc2)NC(=O)[C@H](CCCC)NC1=O | 580 nM | 4.6 | –
3 | CCCC[C@@H]1NC(=O)[C@@H](NC(=O)[C@@H](N)CO)CCCCOc2ccc(cc2)C[C@@H]([C@H](O)CN(CCC(C)C)S(=O)(=O)c2ccc(N)cc2)NC1=O | > 10000 nM | 0.6 | 3 nM
4 | CC(C)CCN(C[C@@H](O)[C@@H]1Cc2ccc(cc2)OCCCC[C@H](N)C(=O)N[C@@H](C(C)C)C(=O)N1)S(=O)(=O)c1ccc(N)cc1 | > 10000 nM | 1 | 0.9 nM
5 | CCCC[C@@H]1NC(=O)[C@@H](NC(=O)OC(C)(C)C)CCCCOc2ccc(cc2)C[C@@H]([C@H](O)CN(CCC(C)C)S(=O)(=O)c2ccc(NC(C)=O)cc2)NC1=O | 390 nM | 4.8 | 7.5 nM
6 | CC(=O)N[C@@H](CO)C(=O)N[C@H]1CCCCOc2ccc(cc2)C[C@@H]([C@H](O)CN(CCC(C)C)S(=O)(=O)c2ccc(N)cc2)NC(=O)[C@H](C(C)C)NC1=O | > 10000 nM | 0.4 | 0.34 nM
7 | CCCOC[C@@H]1NC(=O)[C@@H](NC(=O)OC(C)(C)C)CCCCOc2ccc(cc2)C[C@@H]([C@H](O)CN(CCC(C)C)S(=O)(=O)c2ccc(NC(C)=O)cc2)NC1=O | 825 nM | 3.6 | 45 nM
8 | CCCC[C@@H]1NC(=O)[C@@H](NC(=O)[C@H](CO)NC(=O)OC(C)(C)C)CCCCOc2ccc(cc2)C[C@@H]([C@H](O)CN(CCC(C)C)S(=O)(=O)c2ccc(NC(C)=O)cc2)NC1=O | 2550 nM | 3 | 12 nM
9 | CCCC[C@@H]1NC(=O)[C@@H](NC(C)=O)CCCCOc2ccc(cc2)C[C@@H]([C@H](O)CN(CCC(C)C)S(=O)(=O)c2ccc(N)cc2)NC1=O | 910 nM | 3 | 2.8 nM
10 | CCCOC[C@@H]1NC(=O)[C@@H](N)CCCCOc2ccc(cc2)C[C@@H]([C@H](O)CN(CCC(C)C)S(=O)(=O)c2ccc(N)cc2)NC1=O | > 10000 nM | 0.5 | 45 nM
11 | CC(=O)Nc1ccc(S(=O)(=O)N(CCC(C)C)C[C@@H](O)[C@@H]2Cc3ccc(cc3)OCCCC[C@H](NC(=O)OC(C)(C)C)C(=O)N[C@@H](C(C)C)C(=O)N2)cc1 | 177 nM | 4.1 | 2 nM
12 | CCCC[C@@H]1NC(=O)[C@@H](N)CCCCOc2ccc(cc2)C[C@@H]([C@H](O)CN(CCC(C)C)S(=O)(=O)c2ccc(N)cc2)NC1=O | 6850 nM | 1.7 | 0.31 nM
